Reference: ChEMBL document CHEMBL1649486, “Comparative efficacies of telavancin and vancomycin in preventing device-associated colonization and infection by Staphylococcus aureus in rabbits” (2009)
≈ marks a conversion by molar mass, not a printed value.

Key:
Format in all cases: functional
Staphylococcus aureus [1] = experiment: Antimicrobial activity against Staphylococcus aureus P1 infected in New Zealand rabbit assessed as decrease in catheter related infection rate at 45 mg/kg, iv (reference value: 100%); design: scale not given: the % may be the effect or the level left
Outline: (§1)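 Female specific-pathogen-free New Zealand White rabbits, 4-7 months old, 3-4 kg, nine per group. Each got a single iv dose over ~2 min under anesthesia, with D5W as control. Six subcutaneous catheter segments per rabbit were surface-inoculated with 10^5 CFU MSSA P1. Infection = inoculated strain grown from both the device sonication culture and a swab of adjacent soft-tissue collection or wound discharge; rate = infected/total devices.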

Staphylococcus aureus [2] = experiment: Antimicrobial activity against Staphylococcus aureus P1 infected in New Zealand rabbit assessed as decrease in catheter bacterial colonization rate at 30 mg/kg, iv (reference value: 100%); design: scale not given: the % may be the effect or the level left
Outline: (§2)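 Female specific-pathogen-free New Zealand White rabbits, 4-7 months old, 3-4 kg, nine per group. Each got a single iv dose over ~2 min under anesthesia, with D5W as control. Six 2-cm polyurethane catheter segments were implanted subcutaneously in the back, and each surface was inoculated with 10^5 CFU MSSA P1 in Trypticase soy broth. Explants were sonicated in 2 ml saline and the sonicate cultured (detection limit 10 CFU). Colonization = inoculated strain grown from sonicate; rate = colonized/total devices.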

Staphylococcus aureus [3] = experiment: Antimicrobial activity against Staphylococcus aureus P1 infected in New Zealand rabbit assessed as decrease in catheter related infection rate at 30 mg/kg, iv (reference value: 100%); design: scale not given: the % may be the effect or the level left; outline: as §1
Staphylococcus aureus [4] = experiment: Antimicrobial activity against Staphylococcus aureus P1 by macrodilution method
Outline: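 MIC and minimal bactericidal concentration determined in triplicate by standard broth macrodilution against MSSA clinical isolate P1.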

Staphylococcus aureus [5] = experiment: Antimicrobial activity against Staphylococcus aureus P1 infected in New Zealand rabbit assessed as decrease in catheter bacterial colonization rate at 15 mg/kg, iv (reference value: 100%); design: scale not given: the % may be the effect or the level left; outline: as §2
Staphylococcus aureus [6] = experiment: Antimicrobial activity against Staphylococcus aureus P1 infected in New Zealand rabbit assessed as decrease in catheter bacterial colonization rate at 45 mg/kg, iv (reference value: 100%); design: scale not given: the % may be the effect or the level left; outline: as §2
Staphylococcus aureus [7] = experiment: Antimicrobial activity against Staphylococcus aureus P1 infected in New Zealand rabbit assessed as decrease in catheter related infection rate at 15 mg/kg, iv (reference value: 100%); design: scale not given: the % may be the effect or the level left; outline: as §1

Compound | Activity (Staphylococcus aureus [1]) [%] | Activity (Staphylococcus aureus [2]) [%] | Activity (Staphylococcus aureus [3]) [%] | MBC (Staphylococcus aureus [4]) [µg/mL] | MIC (Staphylococcus aureus [4]) [µg/mL] | Activity (Staphylococcus aureus [5]) [%] | Activity (Staphylococcus aureus [6]) [%] | Activity (Staphylococcus aureus [7]) [%]
CCCCCCCCCCNCCN[C@@]1(C)C[C@H](O[C@H]2[C@H](Oc3c4cc5cc3Oc3ccc(cc3Cl)[C@@H](O)[C@@H](NC(=O)[C@@H](CC(C)C)NC)C(=O)N[C@@H](CC(N)=O)C(=O)N[C@H]5C(=O)N[C@H]3C(=O)N[C@H](C(=O)N[C@H](C(=O)O)c5cc(O)c(CNCP(=O)(O)O)c(O)c5-c5cc3ccc5O)[C@H](O)c3ccc(c(Cl)c3)O4)O[C@H](CO)[C@@H](O)[C@@H]2O)O[C@@H](C)[C@H]1O [TELAVANCIN] | 11 | 11 | 9 | 1 (≈ 0.57 µM) | 0.25 (≈ 0.142 µM) | 39 | 11 | 35
CN[C@H](CC(C)C)C(=O)N[C@H]1C(=O)N[C@@H](CC(N)=O)C(=O)N[C@H]2C(=O)N[C@H]3C(=O)N[C@H](C(=O)N[C@H](C(=O)O)c4cc(O)cc(O)c4-c4cc3ccc4O)[C@H](O)c3ccc(c(Cl)c3)Oc3cc2cc(c3O[C@@H]2O[C@H](CO)[C@@H](O)[C@H](O)[C@H]2O[C@H]2C[C@](C)(N)[C@H](O)[C@H](C)O2)Oc2ccc(cc2Cl)[C@H]1O [VANCOMYCIN] | – | – | – | 8 (≈ 5.52 µM) | – | – | – | –
